L major viab = Leishmania major promastigote growth inhibition. Leishmania major promastigotes, resazurin fluorescence viability. inhibition, % at 10 µM. 200,000 tested, 9% active; in the data active = inhibition above about 50%;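 note: promastigotes grown with compound for 44 hours at 28 °C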
WT yeast gro inh = growth inhibition of WT yeast, mitochondrial fusion screen | mitochondrial fusion phenotypic screen, WT strain | inhibition, % at 10 µM | 190,000 tested, 2.1% active | AID 1362; in the data active = inhibition above about 58%; tested in S. cerevisiae
Calpain2 inh = calpain II (pig) inhibition. inhibition, % at 16 µM. AID 1236. 220,000 tested, 0.37% active. purified calpain II, fluorogenic peptide substrate, 30 min;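 active = inhibition above about 50%, limit read from the data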
Rad51 HR inh = blocks human Rad51 in homologous recombination | hRad51 DNA strand exchange, fluorescence dequenching | 200,000 tested, 0.085% active | Q06609 | inhibition, % at 10 µM;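 active = inhibition above 40% at the single screening dose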
Target sequence (Q06609 whole entry, looked up): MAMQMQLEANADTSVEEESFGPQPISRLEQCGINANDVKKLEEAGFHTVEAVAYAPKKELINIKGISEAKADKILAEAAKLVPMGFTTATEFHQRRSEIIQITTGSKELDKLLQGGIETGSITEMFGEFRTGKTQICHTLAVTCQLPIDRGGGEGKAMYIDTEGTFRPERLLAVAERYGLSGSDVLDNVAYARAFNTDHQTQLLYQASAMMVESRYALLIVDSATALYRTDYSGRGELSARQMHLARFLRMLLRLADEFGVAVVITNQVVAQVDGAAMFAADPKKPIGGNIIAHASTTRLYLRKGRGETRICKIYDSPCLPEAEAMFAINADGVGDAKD
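Test system: preformed human Rad51 ssDNA filaments. Compound dosing: single dose, 10 µM final compound. Incubation: filaments 15 min 37 °C, then compound 30 min. Technique: FRET fluorescence dequenching, excitation 485 nm, emission 520 nm. Read-out basis: percent inhibition from fluorescence, normalised to plate control and blank means. Benchmarks: plate controls and plate blanks.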
PMI act = activators of human phosphomannose isomerase; AID 1214; purified human PMI, coupled resazurin fluorescence, 20 min; active compounds read high; 1 = vehicle control, 0 substrate-free wells; 190,000 tested, 0.005% active; P34949; activation factor at 20 µM;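 active = activation factor of 2 or more at 20 µM, relative to plate controls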
PMI act hi M6P = increases human PMI activity with near-saturating mannose 6-phosphate; coupled PMI enzyme assay, resazurin fluorescence, 20 min; active compounds read high; 1 = untreated enzyme, 0 = substrate-free blank; activation factor at 20 µM; 190,000 tested, 0.34% active; AID 1216;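 active = activation factor of 2 or more at 20 µM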
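Material: human phosphomannose isomerase with PGI, G6PDH, diaphorase coupling enzymes; amount: PMI at 15 ng/mL final; also added: Mannose-6-phosphate 1.0 mM (near-saturating) plus 0.22 mM NADP+; incubation: enzyme reaction with compound 20 min at room temperature; signal: resorufin fluorescence (Ex 544/Em 590 nm) from resazurin via diaphorase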
A number is an active result; – = inactive; · = no result given. Rows were chosen to be rich in hits. Some 9.8% of all compounds tested hit in one or more screens of this group.

SMILES | L major viab | WT yeast gro inh | Calpain2 inh | Rad51 HR inh | PMI act | PMI act hi M6P
CC(C)(C)c1ccc(OCC(=O)N2CCCCCC2)c(Br)c1 | – | 68 | – | – | – | –
CC(C)Oc1ccc(Cc2cnc(N)nc2N)cc1 | 58 | – | – | – | – | –
CCCCn1c(=N)n(CC(=O)c2ccc([N+](=O)[O-])cc2)c2ccccc21 | 81 | – | – | – | – | –
O=C(CSc1nncn1-c1cccnc1)N(c1ccccc1)c1ccccc1 | – | – | – | – | – | –
Cc1ccc2cc3c(N)c4c(C)ccc(C)c4nc3nc2c1 | 100.5 | – | – | – | – | –
Cc1cccc(C(=O)NC(=S)Nc2ccc(Cc3ccncc3)cc2)c1 | – | 60.6 | – | – | – | –
CCOC(=O)C1C(=O)C=C(c2cccc(NS(C)(=O)=O)c2)CC1c1ccco1 (stereo not drawn) | – | – | – | – | – | –
COc1cccc(N2C(=O)C(c3ccccc3)=C(c3nc4ccccc4s3)C2NC(C)=O)c1 (stereo not drawn) | – | 70 | – | – | – | –
Cc1sc2ncnc(N/N=C/c3ccc(O)cc3)c2c1C | – | – | – | – | – | –
O=C(CN1CCC(n2nnc3ccccc32)CC1)Nc1ccc2c(c1)CCC2 | – | – | – | – | – | –
Cc1cccc(NC(=S)NC2CCN(Cc3ccccc3)CC2)c1C | 89 | – | – | – | – | –
Cc1ccc(C(=O)Nc2ccc3c(c2)CCC3)cc1 | – | – | – | – | – | –
CC1CC(OCC(O)CN2CCOCC2)CC(C)(C)C1 (stereo not drawn) | 77 | – | – | – | – | –
Cc1occc1-c1nnc(SCC(=O)Nc2ccccc2)n1CCc1ccccc1 | 66 | – | – | – | – | –
CCNCc1ccc(OCc2cccs2)c(OCC)c1 | 54 | – | – | – | – | –
Cc1ccc(S(=O)(=O)N2CCN(C(=O)CCC(=O)NCCc3ccc(F)cc3)CC2)cc1 | – | – | – | – | – | –
Cn1cccc1/C=N\NC(=O)Cc1ccc(Br)c2ccccc12 | – | – | – | – | – | –
C=CCc1c(C)c(C#N)c2nc3ccccc3n2c1NCCN(C)C | – | 70.4 | – | – | – | –
Cc1nn(C)cc1S(=O)(=O)NC1CCCC1 | – | – | – | – | – | –
CC1CC(C)CN(Cc2nc(N)nc(Nc3ccccc3)n2)C1 (stereo not drawn) | – | – | – | – | – | –
Cc1ccc(S(=O)(=O)NCc2ccco2)cc1C(N)=O | – | – | – | – | – | –
CCOC(=O)c1sc(NC(=O)Nc2ccccc2)cc1C | 92 | – | – | – | – | –
CC(C)(C)CC(C)(C)NCC(O)COc1c(F)cc(Br)cc1F (stereo not drawn) | 100.5 | – | – | – | – | –
Cc1ccc(N2C(=O)c3cccc4c([N+](=O)[O-])ccc(c34)C2=O)c2cccnc12 | · | · | – | – | · | ·
NS(=O)(=O)c1ccc(O)c(NC(=O)c2ccc([N+](=O)[O-])o2)c1 | · | · | – | – | · | ·
SMILES | L major viab | WT yeast gro inh | Calpain2 inh | Rad51 HR inh | PMI act | PMI act hi M6P
Cn1c(=O)c2c(nc(NCc3ccco3)n2Cc2ccc(Cl)cc2Cl)n(C)c1=O | – | – | – | – | – | –
O=C1NCCn2ccc(=O)cc21 | · | · | – | – | · | ·
O=[N+]([O-])c1cc(CN2CCN(c3ccccc3)CC2)c(O)c2ncccc12 | 100.3 | – | – | – | – | –
COc1ccc2[nH]cc(S(=O)(=O)c3ccc(C(C)C)cc3)c(=O)c2c1 | – | – | – | – | – | –
Cc1ccc(C(=O)N/C(=C\c2ccc(-c3cc(Cl)ccc3Cl)o2)C(=O)NCc2cccnc2)cc1 | – | – | – | · | – | –
Cc1ccc(-c2nc(SCC(=O)N(C)C3CCS(=O)(=O)C3)[nH]c2-c2ccc(C)cc2)cc1 (stereo not drawn) | 94 | – | – | · | – | –
COc1ccc(-c2n[nH]c(=S)n2-c2ccc3c(c2)OCCO3)cc1 | – | – | – | – | – | –

Compound activity from PubChem.
